Laboratory results from ChEMBL document CHEMBL2163190, “Synthesis and evaluation of substituted chroman-4-one and chromone derivatives as sirtuin 2-selective inhibitors” (J Med Chem, 2012).
The source made the active and inactive calls. The calls are words filed in the database; no cut-off is given here.

Legend:
[1] = molecular target: T1, NAD-dependent protein deacetylase sirtuin-1 (Homo sapiens) (UniProt Q96EB6); experiment: Inhibition of recombinant GST-tagged SIRT1 preincubated at 200 uM for 5 mins measured after 1hr by Fluor de Lys-based fluorescence assay
T1 sequence (whole entry): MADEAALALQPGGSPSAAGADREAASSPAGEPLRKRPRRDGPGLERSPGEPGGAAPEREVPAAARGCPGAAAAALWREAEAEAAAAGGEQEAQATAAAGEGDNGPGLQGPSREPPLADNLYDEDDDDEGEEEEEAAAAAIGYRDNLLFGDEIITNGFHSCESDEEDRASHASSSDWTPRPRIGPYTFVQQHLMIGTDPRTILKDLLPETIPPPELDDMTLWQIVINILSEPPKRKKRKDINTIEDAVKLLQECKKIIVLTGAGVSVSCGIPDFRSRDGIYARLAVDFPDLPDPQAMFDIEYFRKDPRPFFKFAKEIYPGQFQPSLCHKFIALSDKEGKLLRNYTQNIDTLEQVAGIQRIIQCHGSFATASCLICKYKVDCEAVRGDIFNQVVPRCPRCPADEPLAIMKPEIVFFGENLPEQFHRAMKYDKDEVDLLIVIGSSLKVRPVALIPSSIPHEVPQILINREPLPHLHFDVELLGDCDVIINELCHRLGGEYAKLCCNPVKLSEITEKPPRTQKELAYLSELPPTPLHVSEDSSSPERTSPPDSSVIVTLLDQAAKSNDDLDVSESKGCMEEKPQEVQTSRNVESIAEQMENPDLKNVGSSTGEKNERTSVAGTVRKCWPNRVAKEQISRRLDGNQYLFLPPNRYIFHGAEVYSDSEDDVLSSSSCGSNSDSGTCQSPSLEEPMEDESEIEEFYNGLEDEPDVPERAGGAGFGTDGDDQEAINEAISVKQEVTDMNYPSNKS
How it was run: (§1)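 Fluor de Lys assay with compound at 200 μM in DMSO. […] Substrate was used at 0.7 Km and NAD+ at 0.9 Km. Preincubated 5 min at RT, then enzyme for 1 h at 37 °C, then developer/nicotinamide for 45 min at 37 °C. Read at ex 355/em 460 nm.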

[2] = molecular target: T2, NAD-dependent protein deacetylase sirtuin-3, mitochondrial (Homo sapiens) (UniProt Q9NTG7); experiment: Inhibition of recombinant His-tagged SIRT3 preincubated at 200 uM for 5 mins measured after 1hr by Fluor de Lys-based fluorescence assay; how it was run: as §1
T2 sequence (whole entry): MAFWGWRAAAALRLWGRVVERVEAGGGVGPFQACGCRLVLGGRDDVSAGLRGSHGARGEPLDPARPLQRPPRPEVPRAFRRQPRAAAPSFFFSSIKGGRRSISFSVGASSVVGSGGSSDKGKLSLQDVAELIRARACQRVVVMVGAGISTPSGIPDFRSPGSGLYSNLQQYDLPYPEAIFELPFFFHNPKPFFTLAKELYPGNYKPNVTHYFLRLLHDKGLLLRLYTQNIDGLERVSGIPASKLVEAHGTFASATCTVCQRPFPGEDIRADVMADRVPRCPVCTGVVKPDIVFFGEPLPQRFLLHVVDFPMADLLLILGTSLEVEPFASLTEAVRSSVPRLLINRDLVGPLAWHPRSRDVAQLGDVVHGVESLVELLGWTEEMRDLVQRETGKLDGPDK

[3] = molecular target: T3, NAD-dependent protein deacetylase sirtuin-2 (Homo sapiens) (UniProt Q8IXJ6); experiment: Inhibition of human recombinant GST-tagged SIRT2 preincubated at 200 uM for 5 mins measured after 1 hr by Fluor de Lys-based fluorescence assay
T3 sequence (whole entry): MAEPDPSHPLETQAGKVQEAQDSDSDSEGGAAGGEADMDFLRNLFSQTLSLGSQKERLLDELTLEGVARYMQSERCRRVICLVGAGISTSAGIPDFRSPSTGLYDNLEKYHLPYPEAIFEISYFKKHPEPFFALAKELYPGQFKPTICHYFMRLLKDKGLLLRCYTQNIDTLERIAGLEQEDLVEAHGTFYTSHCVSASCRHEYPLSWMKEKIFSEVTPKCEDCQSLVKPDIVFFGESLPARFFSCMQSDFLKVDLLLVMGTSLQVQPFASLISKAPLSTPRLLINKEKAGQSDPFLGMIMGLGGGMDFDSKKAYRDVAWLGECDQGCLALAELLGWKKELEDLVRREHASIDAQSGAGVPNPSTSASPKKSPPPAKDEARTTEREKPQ
How it was run: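 GST-SIRT2 assay with Fluor de Lys KI179 substrate at 0.7 Km (Km 198 μM) and NAD+ at 0.9 Km (Km 547 μM), in HDAC buffer with 1 mg/mL BSA. Substrate, NAD+ and compound (200 μM, DMSO) were preincubated 5 min at RT, then enzyme added for 1 h at 37 °C. Developer plus nicotinamide (2 mM) was added for 45 min at 37 °C. Read at ex 355/em 460 nm; n = 3, SD.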

[4] = molecular target: T4, NAD-dependent protein deacetylase sirtuin-2 (Homo sapiens, UniProt Q8IXJ6); experiment: Inhibition of human recombinant GST-tagged SIRT2 preincubated for 5 mins measured after 1 hr by Fluor de Lys-based fluorescence assay
T4 sequence (Q8IXJ6 whole entry): T3 sequence (whole entry)
How it was run: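 Fluorogenic GST-SIRT2 assay using KI179 at 0.7 Km and NAD+ at 0.9 Km, in BSA-supplemented HDAC buffer. Compound, substrate and NAD+ were preincubated 5 min at RT, then enzyme added for 1 h at 37 °C, followed by developer/nicotinamide for 45 min at 37 °C. Fluorescence read at 355/460 nm.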

[5] = molecular target: T3, NAD-dependent protein deacetylase sirtuin-2 (Homo sapiens); experiment: Inhibition of SIRT2 using RSTGGK(Ac)APRKQ as substrate assessed as inhibition of [14C]nicotinamide release at 200 uM after 1h by TLC
How it was run: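 Recombinant GST-SIRT2 started the reaction with [carbonyl-14C]NAD+ (43.2 nCi) and acetylated peptide RSTGGK(Ac)APRKQ (196 μM). Buffer was HDAC assay buffer plus 1 mg/mL BSA, with compound at 200 μM final in DMSO. Incubated 1 h at 37 °C. The whole mixture was run on silica TLC in ethanol/2.5 M ammonium acetate (80:20), exposed overnight to X-ray film, and [14C]nicotinamide quantified by densitometry.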

[6] = molecular target: T3, NAD-dependent protein deacetylase sirtuin-2 (Homo sapiens); experiment: Inhibition of human SIRT2 assessed as inhibition of deacetylation of rat stem cell acetylated alpha-tubulin at 200 uM after 30 to 60 mins by Western blot analysis
How it was run: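 Acetylated α-tubulin (0.5 μg) isolated from rat stem cells was incubated with recombinant GST-SIRT2, NAD+ (500 μM) and compound (200 μM final, DMSO vehicle) in SIRT assay buffer for 30 or 60 min at 37 °C. Samples were resolved on 10% SDS-PAGE and blotted to nitrocellulose. Probed with anti-acetylated tubulin mAb 6-11B-1 (1:8000, 2 h, RT), then HRP anti-mouse secondary (1:50000, 2 h).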

Compound	inhibition [1]	inhibition [2]	inhibition [3]	IC50 [4]	inhibition [5]	inhibition [6]
CCCCCC1CC(=O)c2cc(C)cc(C)c2O1 (racemic)	< 10%	< 10%	83%	6.2 µM		
Cc1ccc(S(=O)(=O)n2cc(CCC3CC(=O)c4cc(Cl)cc(Br)c4O3)c3ccccc32)cc1 (racemic)			27%			
CCCCCC1CC(=O)c2ccccc2O1 (racemic)			4.9%			
CCCCCC1CC(=O)c2cccc(Br)c2O1 (racemic)			28%			
CCCCCC1CC(=O)c2ccc(F)cc2O1 (racemic)			18%			
CCCCCC1CC(=O)c2cc(OC)ccc2O1 (racemic)			20%			
O=C1CC(CCc2ccccc2)Oc2c(Br)cc(Cl)cc21 (racemic)	< 10%	16%	81%	6.8 µM		
CCCCCC1CC(=O)c2cc([N+](=O)[O-])ccc2O1 (racemic)			58%			
CCCCCC1CC(=O)c2cc(Cl)ccc2O1 (racemic)			55%			
CC(C)C1CC(=O)c2cc(Cl)cc(Br)c2O1 (racemic)			52%			
CCCCCC1CC(=O)c2cc(F)cc(F)c2O1 (racemic)			30%			
O=C1CC(CCc2c[nH]c3ccccc23)Oc2c(Br)cc(Cl)cc21 (racemic)			53%			

Further lines, results first:

inhibition [1]	inhibition [2]	inhibition [3]	IC50 [4]	inhibition [5]	inhibition [6]	Compound
		57%				CCCCCCCC1CC(=O)c2cc(Cl)cc(Br)c2O1 (racemic)
< 10%	< 10%	91%	1.5 µM			CCCCC[C@H]1CC(=O)c2cc(Cl)cc(Br)c2O1
< 10%	< 10%	82%	5.5 µM			CCCCCc1cc(=O)c2cc(Cl)cc(Br)c2o1
		38%				CCCCCC1CCc2cc(Cl)cc(Br)c2O1 (centres undefined)
		20%				O=c1cc(-c2ccccc2)oc2c(Br)cc(Cl)cc12
< 10%	< 10%	92%	1.5 µM			CCCCCC1CC(=O)c2cc(Br)cc(Br)c2O1 (racemic)
< 10%	< 10%	76%	10.6 µM			CCCC1CC(=O)c2cc(Cl)cc(Br)c2O1 (racemic)
		38%				CCCCCC1C=Cc2cc(Cl)cc(Br)c2O1 (centres undefined)
		31%				CCCCCC1CC(O)c2cc(Cl)cc(Br)c2O1 (mixture of isomers)
< 10%	< 10%	70%	4.5 µM			CCCCC[C@@H]1CC(=O)c2cc(Cl)cc(Br)c2O1
< 10%	< 10%	88%	4.3 µM	66%	Active	CCCCCC1CC(=O)c2cc(Cl)cc(Br)c2O1 (racemic)
